The list is not random: actives were taken first. Their share in the collection is about 6.6%.
BAP1 inh: inhibitors of human BAP1 deubiquitinase | Q92560 | recombinant BAP1, Ub-AMC hydrolysis fluorescence kinetic; stronger effect = lower value | calls only at 20 µM | 0.48% of 72,000 active;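 active = activity remaining at or below 50% of control, provided the compound also passes the data quality filters; inactive = the rest, including low values that fail the filters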
HEK293 NFkB inh: inhibitors of the PMA/ionomycin-induced NF-kB reporter in HEK293 cells. inhibition, % at 3 µM. HEK-293 NF-kB luciferase reporter, luminescence. 0.21% of 62,000 active. AID 465;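 active = inhibition above the mean of all tested compounds plus 3 SD, cut at about 40% in these data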
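Material: HEK-293 cells with stable firefly luciferase reporter driven by four HIV NF-kB elements / Also added: PMA plus ionomycin mix as NF-kB-activating stimulus / Compound dosing: 3 µM once, 0.30% DMSO / Times: 1 h pretreatment, 16 h stimulation, 37 °C / Signal: luminescence / Evaluation: per-plate % inhibition versus controls / Benchmarks: DMSO and 10 µM reference inhibitor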
M1 agonist: activates the M1 muscarinic receptor; 3% of 64,000 active; AID 626; CHO-M1 cells, Fluo-4 calcium fluorescence, agonist mode; stronger effect = higher value; B-score at 10 µM;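 active = fluorescence rise, raw or as B-score row- and column-corrected plate score, outside the 99.7% band of its plate's samples, either direction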
Her2 expr inh: inhibitors of human Her2 kinase expression | P04626 | 0.69% of 65,000 active | SKBR-3 HER2 protein level, AlphaScreen, 18-24 h; stronger effect = lower value | HER2 level % of control, % at 10 µM;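 active = HER2 level under 5% of the carrier-only control; inconclusive = no clear call, values can overlap the other calls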;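 note: lower value means stronger loss of Her2 protein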
JNK3 inh: inhibitors of human JNK3 kinase; 0.61% of 60,000 active; P53779; purified JNK3 kinase activity, HTS; inhibition, % at 8 µM; in the data active = inhibition above about 17%
Target sequence (P53779 whole entry, looked up): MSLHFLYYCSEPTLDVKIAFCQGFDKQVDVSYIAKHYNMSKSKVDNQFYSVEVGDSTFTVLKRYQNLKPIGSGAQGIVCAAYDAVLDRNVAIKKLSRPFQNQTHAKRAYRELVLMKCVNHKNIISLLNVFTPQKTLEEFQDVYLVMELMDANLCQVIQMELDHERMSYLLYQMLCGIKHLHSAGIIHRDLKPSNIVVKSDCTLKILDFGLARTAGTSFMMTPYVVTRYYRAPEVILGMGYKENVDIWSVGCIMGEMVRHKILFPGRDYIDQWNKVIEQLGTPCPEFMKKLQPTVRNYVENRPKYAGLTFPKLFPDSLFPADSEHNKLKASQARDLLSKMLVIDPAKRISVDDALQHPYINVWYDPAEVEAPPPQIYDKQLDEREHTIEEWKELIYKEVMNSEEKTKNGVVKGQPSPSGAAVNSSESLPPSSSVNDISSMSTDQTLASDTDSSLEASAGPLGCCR
M1 antag: blocks the rat M1 muscarinic receptor response to acetylcholine; P08482; CHO-M1 cells, Fluo-4 calcium, ACh EC80 antagonist mode; stronger effect = lower value; B-score at 10 µM; 3.4% of 64,000 active; AID 628;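 active = calcium fluorescence response, raw or row-and-column corrected B-score, differing from the plate sample mean either way at a set confidence level, mostly lower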
BAP1 inh confirm: BAP1 (human) enzyme inhibition, confirmed. shares compounds with BAP1 inh. purified BAP1, Ub-ethyl ester hydrolysis, HPLC; stronger effect = lower value. % of control activity, % at 20 µM. 8% of 310 active. AID 753;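 active = percent of control activity at or below 60%; inconclusive = HPLC trace unusable from injection failure or solvent front hiding peaks; inactive = the rest, plus ubiquitin peak ratio over a set limit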
M1 agonist conf: rat M1 muscarinic agonism, confirmation | shares compounds with M1 agonist | CHO-M1 cells, Fluo-4 calcium fluorescence, agonist mode; actives lie on both sides | fluorescence change (max-min) at 10 µM | 19% of 1,700 active | AID 1488;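 active = fluorescence change differs from the solvent-only DMSO control mean at a set confidence level in both duplicate runs; inconclusive = differs from solvent-only control mean in just one of two runs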;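 note: an EC20 dose of acetylcholine follows compound addition during the same imaging run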
M4 ag counter: counter-screen for M1 agonists: activity at rat M4 receptor; shares compounds with M1 agonist; CHO M4/Gqi5 cells, Fluo-4 calcium fluorescence, agonist mode; actives lie on both sides; fluorescence change (max-min) at 10 µM; 9% of 1,700 active; AID 1741;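 active = fluorescence change differing from the plate's solvent-only control wells at 99.7% confidence in both duplicates, whether higher or lower; inconclusive = differs from solvent controls in only one of two duplicates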
M1 antag conf: M1 muscarinic receptor (rat) antagonism, confirmed. shares compounds with M1 antag. CHO-M1 cells, Fluo-4 calcium, ACh EC80 antagonism; stronger effect = lower value. calcium response (max-min fluorescence) at 10 µM. 43% of 1,700 active. AID 677;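 active = calcium response below the same-plate mean of wells given acetylcholine alone at its 80%-effect dose, minus 3 SD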
mGluR4 antag: acts on human mGluR4 in M1 antagonist selectivity test; shares compounds with M1 antag; CHO-mGluR4 calcium flux, Fluo-4 fluorescence, glutamate EC80; stronger effect = lower value; fluorescence response (max-min) at 10 µM; 0.9% of 1,700 active;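 active = fluorescence response below the plate's average for near-maximal glutamate wells, less 3 SD of those wells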;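 note: raw unnormalized fluorescence span taken in the window right after glutamate addition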
Each line names hits and unclear results; the compound was inactive in the other large screens (follow-up assays come after a bar, where shown).

COc1ccccc1C(=O)Nc1c(C)n(C)n(-c2ccccc2)c1=O	none
Cc1ccc(Oc2cc(C)nc(-c3ccccc3O)n2)cc1	none
C#CC1(O)CC(C)N(C)C(C)C1 (configuration not stated)	M1 agonist 2.4 | M1 agonist conf inactive | M4 ag counter inactive
CCCCn1c(NC(=O)c2ccccc2Cl)c(C#N)c2nc3ccccc3nc21	M1 agonist 20 (not shown: BAP1 inh) | M1 agonist conf 59 | M4 ag counter inactive
O=C(c1ccc([N+](=O)[O-])cc1)N1CCN(c2ccc([N+](=O)[O-])cc2)CC1	none (no result: HEK293 NFkB inh, M1 agonist, Her2 expr inh, JNK3 inh, M1 antag)
COc1cccc(N2CCN(c3ncnc4c3cnn4-c3ccc(C)cc3C)CC2)c1	M1 agonist 9.74 | M1 agonist conf inactive | M4 ag counter inactive
COc1ccc(C2CC(=O)N3CN(c4ccc(C)c(Cl)c4)CSC3=C2C#N)cc1OC (configuration not stated)	BAP1 inh active, M1 agonist 10 | BAP1 inh confirm inconclusive | M1 agonist conf inconclusive | M4 ag counter inactive
CCOC(=O)c1[nH]c(CSc2nnc(-c3ccc(OC)cc3)o2)c(C(=O)OCC)c1C	BAP1 inh active (no result: JNK3 inh) | BAP1 inh confirm inactive
CCOc1cc2[nH]c(=O)n(Cc3cccc(OC)c3)c(=O)c2cc1OCC	BAP1 inh active | BAP1 inh confirm inactive
Cc1ccc(Cl)cc1N1CCN(C(c2ccc(C#N)cc2)c2nnnn2C2CCCC2)CC1 (configuration not stated)	BAP1 inh active, M1 antag -4.1 | BAP1 inh confirm inactive | M1 antag conf inactive | mGluR4 antag inactive
CC(C)(C)OC(=O)N[C@@H](Cc1ccccc1)c1nnc(SCC(=O)O)o1	none
CCc1ccc(-c2nc3cc(NC(=O)c4cccc(I)c4)ccc3o2)cc1	none (no result: HEK293 NFkB inh, M1 agonist, Her2 expr inh, JNK3 inh, M1 antag)
O=[n+]1c2c(n([O-])c3cc(F)c(N4CCCC4)cc31)CCC2	M1 agonist 91.8 | M1 agonist conf 632 | M4 ag counter 549
O=C(CSc1nnc(-c2cccs2)n1-c1ccccc1)N1CCc2ccccc21	M1 antag -3 (not shown: BAP1 inh) | M1 antag conf inactive | mGluR4 antag inactive
CC1Cc2ccccc2N1C(=O)CN1C(=O)CN(C)C(=O)c2ccccc21 (configuration not stated)	none (no result: JNK3 inh)
CC(=O)N1CCc2cc(Br)cc(S(=O)(=O)NCCCN3CCC(C)CC3)c21	M1 antag -3.7 | M1 antag conf inactive | mGluR4 antag inactive
COc1ccccc1N1CCN(c2ncnc3nc[nH]c23)CC1	M1 agonist 3 | M1 agonist conf inconclusive | M4 ag counter inactive
N#Cc1c(N)c(C(=O)c2ccc(Br)cc2)n2c1CCC2	none
O=C(Nc1nnc(NC(=O)c2ccccc2O)s1)c1ccccc1O	none (no result: HEK293 NFkB inh, M1 agonist, Her2 expr inh, JNK3 inh, M1 antag)
COc1ccccc1NC(=O)Nc1c(C)n(C)n(-c2ccccc2)c1=O	BAP1 inh active | BAP1 inh confirm inactive
Cc1ccccc1NC(=O)c1c(NC(=O)c2ccc([N+](=O)[O-])cc2)sc2c1CCCCC2	none (no result: HEK293 NFkB inh, M1 agonist, Her2 expr inh, JNK3 inh, M1 antag)
O=C(OCCN1C(=O)c2cccc3c(N4CCCCC4)ccc(c23)C1=O)c1cccc(Br)c1	none (no result: HEK293 NFkB inh, M1 agonist, Her2 expr inh, JNK3 inh, M1 antag)
O=C(Nc1ccc(O)c(-c2nc3ccccc3s2)c1)c1cccnc1	none (no result: HEK293 NFkB inh, M1 agonist, Her2 expr inh, JNK3 inh, M1 antag)
CC1Cc2ccccc2N1C(=O)CN1C(=O)NC(C)(c2ccc3c(c2)OCCO3)C1=O (configuration not stated)	M1 agonist 5.62 | M1 agonist conf inactive | M4 ag counter inactive
Cc1cccnc1NC(=O)c1ccc(NC(=O)C2CCCCC2)cc1	none (no result: HEK293 NFkB inh, M1 agonist, Her2 expr inh, JNK3 inh, M1 antag)
COc1ccc(CCN2CC(C#N)=C3c4cc(OC)c(OC)cc4CCN3C2)cc1OC	none
Cn1c(SCC=Cc2ccccc2)nc2sc3c(c2c1=O)CCC3	none (no result: HEK293 NFkB inh, M1 agonist, Her2 expr inh, JNK3 inh, M1 antag)
CCCCCCNC(=O)C(C#N)c1nc2ccccc2nc1N1CCCC1 (configuration not stated)	BAP1 inh active, M1 antag 1.1 | BAP1 inh confirm inactive
CCOC(=O)C1CCN(C(=O)Nc2ccc3nc(-c4ccco4)c(-c4ccco4)nc3c2)CC1	M1 agonist 83.6, M1 antag -11.7 (no result: BAP1 inh, JNK3 inh) | M1 agonist conf 392 | M4 ag counter inconclusive
COCCn1c(-c2ccccc2)nc2oc3ccccc3c(=O)c2c1=O	M1 agonist 2.45 | M1 agonist conf -24.9 | M4 ag counter -95.9
CCOC(=O)C1CCCN(C(=O)CCC(=O)Nc2ccc3nc(N4CCOCC4)cc(C)c3c2)C1 (configuration not stated)	M1 agonist 5.42 (not shown: BAP1 inh) | M1 agonist conf inconclusive | M4 ag counter inactive
Cc1cc(C)n(-c2ccc(C(=O)OCC(=O)c3ccc(Br)s3)cc2)n1	BAP1 inh active | BAP1 inh confirm inactive
Cc1ccc2[nH]c3c(c2c1)CN(C(=O)CN1CCN(Cc2ccc4c(c2)OCO4)CC1)CC3	none
COc1ccc2c(c1)CCCC21NC(=O)NC1=O (configuration not stated)	none
Cc1sc2nc(CN3CCOCC3)nc(N3CCC(C(N)=O)CC3)c2c1C	none | BAP1 inh confirm inactive
COc1ccc(Cn2nnnc2CN(Cc2cc3ccc(C)cc3[nH]c2=O)C2CCCC2)cc1	none
NC1=CC(=O)c2cccc3cccc1c23	BAP1 inh active, M1 agonist 53 | BAP1 inh confirm inactive | M1 agonist conf 371 | M4 ag counter 440
CCC(C)(C)n1nnnc1CN(Cc1cc2cc(OC)ccc2[nH]c1=O)C1CCCC1	BAP1 inh active, M1 agonist 2.6 | BAP1 inh confirm inactive | M1 agonist conf inactive | M4 ag counter inactive
COc1cc(OC)cc(C(=O)OCn2nnc3ccccc3c2=O)c1	none
CC1Cc2ccccc2N1C(=O)c1cc2c(=O)n3ccccc3nc2n1C (configuration not stated)	BAP1 inh active, M1 agonist 8.4 | BAP1 inh confirm inactive | M1 agonist conf inactive | M4 ag counter inactive
COc1ccc(-n2c(NC(=O)c3ccco3)c(C#N)c3nc4ccccc4nc32)cc1	M1 agonist 27 | M1 agonist conf inactive | M4 ag counter inactive

Bioassay records from PubChem BioAssay.
